Results on 37 compounds are retold here after ChEMBL document CHEMBL3739387, “Discovery and SAR of Novel and Selective Inhibitors of Urokinase Plasminogen Activator (uPA) with an Imidazo[1,2-a]pyridine Scaffold” (J Med Chem, 2015).

Molecules are shown by their SMILES. Active and inactive are the calls of the source. The calls are words filed in the database; no cut-off is given here. Where only a bound is given, the exact number is not on record here.

Assay [1] concerns the target T1, Urokinase-type plasminogen activator (Homo sapiens, UniProt P00749). As to the kind of experiment: Inhibition of human uPA using pyro-Glu-Gly-Arg-pNA as substrate assessed as para-nitroaniline release from substrate measured for 5 mins by spectrophotometric assay.
Assay [2] can be described thus: Inhibition of bovine pancreatic trypsin using Nalpha-benzoyl-D,L-Arg-pNA-HCl as substrate measured for 5 mins by spectrophotometric assay. Further details: species or system Bos taurus.
In assay [3] the target is T2, Coagulation factor VII (Homo sapiens) (UniProt P08709).
T2 sequence (whole entry): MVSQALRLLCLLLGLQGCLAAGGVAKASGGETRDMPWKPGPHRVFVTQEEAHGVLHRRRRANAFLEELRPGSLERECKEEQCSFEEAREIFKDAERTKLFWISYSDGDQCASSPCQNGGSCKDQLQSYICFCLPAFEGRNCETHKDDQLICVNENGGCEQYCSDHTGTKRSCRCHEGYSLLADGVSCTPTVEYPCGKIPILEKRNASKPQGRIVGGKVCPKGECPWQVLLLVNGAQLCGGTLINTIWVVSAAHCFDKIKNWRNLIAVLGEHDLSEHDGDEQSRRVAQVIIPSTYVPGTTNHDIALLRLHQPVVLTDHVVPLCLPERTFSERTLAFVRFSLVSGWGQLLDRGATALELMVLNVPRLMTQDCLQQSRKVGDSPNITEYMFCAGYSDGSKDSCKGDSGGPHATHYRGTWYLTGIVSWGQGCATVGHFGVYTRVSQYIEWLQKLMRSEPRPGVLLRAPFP
In words: Inhibition of purified human factor 7a using MeSO2-Cha-Abu-Arg-pNA as substrate at 100 uM measured for 5 mins by spectrophotometric assay. The method in brief:
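Purified human plasma FVIIa with tissue factor (Innovin) present. MeSO2-Cha-Abu-Arg-pNA at 800 μM in assay. Buffer 50 mM HEPES pH 7.5, 100 mM NaCl, 5 mM CaCl2, 0.1% BSA.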

In assay [4] the target is Prothrombin (Homo sapiens, UniProt P00734). As to the kind of experiment: Inhibition of human plasma thrombin using pyroGlu-Pro-Arg-pNA-HCl as substrate at 100 uM measured for 5 mins by spectrophotometric assay. It counts as cell-free. In a few lines: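 Thrombin from human plasma with pyroGlu-Pro-Arg-pNA (CS-21(66), Km 400 μM) at 415 μM in assay. 50 mM HEPES pH 8.2. pNA release at 405 nm over 5 min at 37 °C, in duplicate.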

Assay [5] addresses Tissue-type plasminogen activator (Homo sapiens, UniProt P00750). As to the kind of experiment: Inhibition of recombinant human tPA using H-D-Ile-Pro-L-Arg-pNA-2HCl as substrate at 100 uM measured for 5 mins by spectrophotometric assay.
Assay [6] deals with T3, Coagulation factor X (Homo sapiens, UniProt P00742). In words: Inhibition of purified human factor 10a using Suc-Ile-Glu(yPip)-GlyArg-pNa-HCl as substrate at 100 uM measured for 5 mins by spectrophotometric assay. In a few lines: (§1)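 Purified human factor Xa, substrate Suc-Ile-Glu(γPip)-Gly-Arg-pNA (CS-11(32)) at 411 μM in assay. HEPES pH 8.2. Read at 405 nm for 5 min at 37 °C, duplicate wells.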
T3 sequence (P00742 41-179 limits assumed): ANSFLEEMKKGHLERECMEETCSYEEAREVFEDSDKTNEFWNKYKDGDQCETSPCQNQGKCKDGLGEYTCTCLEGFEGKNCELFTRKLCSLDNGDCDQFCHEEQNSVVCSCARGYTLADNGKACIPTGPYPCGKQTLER
T3 sequence (P00742 235-488 limits assumed): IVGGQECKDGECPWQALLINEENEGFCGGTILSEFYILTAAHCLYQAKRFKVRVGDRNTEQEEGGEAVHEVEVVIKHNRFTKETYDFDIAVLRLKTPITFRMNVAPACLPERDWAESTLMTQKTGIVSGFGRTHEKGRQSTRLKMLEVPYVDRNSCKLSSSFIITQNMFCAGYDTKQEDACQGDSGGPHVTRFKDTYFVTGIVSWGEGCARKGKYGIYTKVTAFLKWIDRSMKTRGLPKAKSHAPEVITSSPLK

The target in assay [7] is Plasminogen (Homo sapiens, UniProt P00747). In words: Inhibition of human plasma plasmin using pyroGlu-Pro-Arg-pNA-HCl as substrate at 100 uM measured for 5 mins by spectrophotometric assay. It counts as cell-free. In a few lines:
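Plasmin purified from human plasma. Substrate pyroGlu-Pro-Arg-pNA (CS-21(66), Km 400 μM) at 400 μM in assay. HEPES pH 7.0, 37 °C, absorbance at 405 nm followed for 5 min, duplicates.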

For assay [8], the target named is Plasma kallikrein (Homo sapiens, UniProt P03952). As to the kind of experiment: Inhibition of human plasma kallikrein using D-Pro-Phe-Arg-pNA-2HCl as substrate at 100 uM measured for 5 mins by spectrophotometric assay. It counts as cell-free. The method in brief: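 Human plasma kallikrein, chromogenic substrate CS-31(02) (Km 269 μM) at 269 μM in assay. 50 mM HEPES at pH 7.4. Absorbance at 405 nm over 5 min at 37 °C, duplicates.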
Plasma kallikrein, sequence (P03952 20-390 limits assumed): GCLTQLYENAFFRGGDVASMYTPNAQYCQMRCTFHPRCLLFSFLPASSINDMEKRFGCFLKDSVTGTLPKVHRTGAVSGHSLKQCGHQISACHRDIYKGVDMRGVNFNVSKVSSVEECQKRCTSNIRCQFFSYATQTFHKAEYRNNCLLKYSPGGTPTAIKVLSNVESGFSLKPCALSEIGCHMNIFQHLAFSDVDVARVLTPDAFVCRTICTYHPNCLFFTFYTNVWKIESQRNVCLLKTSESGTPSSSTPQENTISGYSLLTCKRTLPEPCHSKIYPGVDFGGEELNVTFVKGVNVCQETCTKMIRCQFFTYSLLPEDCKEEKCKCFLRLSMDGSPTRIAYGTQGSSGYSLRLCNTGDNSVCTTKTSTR
Plasma kallikrein, sequence (P03952 391-638 limits assumed): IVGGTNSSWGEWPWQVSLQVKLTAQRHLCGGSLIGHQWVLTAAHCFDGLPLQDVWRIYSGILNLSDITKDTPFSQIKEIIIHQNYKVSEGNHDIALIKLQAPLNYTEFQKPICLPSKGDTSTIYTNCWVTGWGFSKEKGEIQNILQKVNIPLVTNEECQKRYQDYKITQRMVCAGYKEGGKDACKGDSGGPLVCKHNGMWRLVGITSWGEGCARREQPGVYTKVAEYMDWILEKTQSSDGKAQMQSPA

Assay [9] has as its target T3, Coagulation factor X. In words: Inhibition of purified human factor 10a using Suc-Ile-Glu(gammaPip)-GlyArg-pNa-HCl as substrate measured for 5 mins by spectrophotometric assay. In a few lines:
as §1

The species named for assay [10] is Bos taurus. As to the kind of experiment: Inhibition of bovine pancreatic trypsin using Na-benzoyl-D,L-Arg-pNA-HCl as substrate at 100 uM measured for 5 mins by spectrophotometric assay.
Assay [11] has as its target T1, Urokinase-type plasminogen activator. As to the kind of experiment: Reversible inhibition of human uPA using pyro-Glu-Gly-Arg-pNA as substrate assessed as para-nitroaniline release from substrate measured for 5 mins by spectrophotometry based enzyme kinetics assay.
Assay [12] shares this target. As to the kind of experiment: Tight binding inhibition of human uPA using pyro-Glu-Gly-Arg-pNA as substrate assessed as para-nitroaniline release from substrate measured for 5 mins by spectrophotometry based enzyme kinetics assay.
Assay [13] has the same target. As to the kind of experiment: Slow dissociating inhibition of human uPA using pyro-Glu-Gly-Arg-pNA as substrate assessed as para-nitroaniline release from substrate measured for 5 mins by spectrophotometry based enzyme kinetics assay.

Tissue-type plasminogen activator, sequence (P00750 36-562 limits assumed): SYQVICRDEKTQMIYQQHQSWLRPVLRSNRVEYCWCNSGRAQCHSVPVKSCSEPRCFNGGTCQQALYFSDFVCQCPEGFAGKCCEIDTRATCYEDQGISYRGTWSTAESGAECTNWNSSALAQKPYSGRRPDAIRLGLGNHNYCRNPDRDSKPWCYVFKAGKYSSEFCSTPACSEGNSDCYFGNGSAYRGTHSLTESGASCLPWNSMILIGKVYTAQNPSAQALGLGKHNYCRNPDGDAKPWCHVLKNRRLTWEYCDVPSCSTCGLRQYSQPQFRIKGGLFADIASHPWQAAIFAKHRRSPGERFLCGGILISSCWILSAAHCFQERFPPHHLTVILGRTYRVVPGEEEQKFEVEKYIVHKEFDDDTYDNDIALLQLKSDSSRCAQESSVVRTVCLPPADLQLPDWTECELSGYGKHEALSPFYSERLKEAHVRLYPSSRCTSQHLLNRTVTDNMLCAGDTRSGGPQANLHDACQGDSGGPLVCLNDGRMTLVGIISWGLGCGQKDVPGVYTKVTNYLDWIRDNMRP
Plasminogen, sequence (P00747 97-580 limits assumed): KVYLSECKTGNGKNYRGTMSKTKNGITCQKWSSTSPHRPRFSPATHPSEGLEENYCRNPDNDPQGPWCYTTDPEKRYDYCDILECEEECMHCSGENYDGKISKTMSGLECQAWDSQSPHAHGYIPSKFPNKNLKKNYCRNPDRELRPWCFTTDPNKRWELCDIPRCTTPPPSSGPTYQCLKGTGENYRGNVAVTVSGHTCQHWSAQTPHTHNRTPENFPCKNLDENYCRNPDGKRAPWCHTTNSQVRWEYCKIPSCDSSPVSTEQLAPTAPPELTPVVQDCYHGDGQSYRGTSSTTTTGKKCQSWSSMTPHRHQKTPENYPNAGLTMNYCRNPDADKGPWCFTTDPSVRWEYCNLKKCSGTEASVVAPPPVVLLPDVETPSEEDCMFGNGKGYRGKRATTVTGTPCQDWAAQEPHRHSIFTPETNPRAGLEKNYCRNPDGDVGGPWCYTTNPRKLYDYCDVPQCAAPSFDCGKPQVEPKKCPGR
Plasminogen, sequence (P00747 581-810 limits assumed): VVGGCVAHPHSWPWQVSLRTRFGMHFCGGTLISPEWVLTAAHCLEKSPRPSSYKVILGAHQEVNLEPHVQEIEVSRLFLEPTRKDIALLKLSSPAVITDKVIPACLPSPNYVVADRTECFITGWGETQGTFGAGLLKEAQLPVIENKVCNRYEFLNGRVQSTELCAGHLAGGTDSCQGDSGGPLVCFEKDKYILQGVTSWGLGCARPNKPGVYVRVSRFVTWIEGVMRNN

With `Cc1cccn2c(NCc3ccc(NC(=N)N)cc3)c(-c3cccnc3)nc12`, the IC50 (commonly the concentration that gives 50% inhibition) in assay [1] was 27.4 µM.

As for `NCCOc1ccc(Nc2cnc3ccccn23)cc1`, the IC50 in assay [1] is more than 1000 µM.

As for `N=C(N)Nc1ccc(CNc2c(-c3cccc(F)c3)nc3ccccn23)cc1`, the IC50 in assay [1] stood at 100 µM.

For the compound `N=C(N)Nc1ccc(CNc2cnc3ccccn23)cc1`, the values for the IC50 in assay [1] and in [2] were 9.04 µM and 115 µM, respectively. Also, the inhibition (commonly the relative decrease from the control value, in per cent) in [3] is 2.5%; in [4] it was 23%; in [5] it was 33.6%; in [6] it was 42%; in assay [7] it was 29.8%; in assay [8], 39.4%.

For `N=C(N)Nc1ccc(CNc2cnc3cc(C(=O)NCCO)ccn23)cc1`, the results for the IC50 in assay [1] and in [9] were 0.366 µM and 51.6 µM, respectively. The inhibition in assay [3] was 5%; in assay [4] it was 4.7%; in assay [5] it was 0%; in assay [7] it was 15.6%; in [8], 0%; in [10], 43.3%. Moreover, the inhibition entry in [11], in assay [12] and in assay [13] was “Active” throughout.

Turning to `N=C(N)NCCCCNc1cnc2ccccn12`, the IC50 in [1] turned out to be 200 µM.

For `N=C(N)Nc1ccc(CNc2c(-c3cccnc3)nc3cc(C(=O)O)ccn23)cc1`, the IC50 in assay [1] worked out at 26.9 µM.

Regarding `N=C(N)Nc1ccc(CCNc2c(-c3cccc(Cl)c3)nc3cnccn23)cc1`, in [1], the IC50 was determined as 53.8 µM.

As for `N=C(N)Nc1ccc(CNc2c(-c3cccnc3)nc3ccc(C(N)=O)cn23)cc1`, the IC50 in assay [1] was determined as 27.3 µM.

As to `N=C(N)Nc1ccccc1`, the inhibition in assay [3], in assay [4], in [5], in assay [6], in [7] and in [8] was 0% each time. Besides, the inhibition in [10] came to 38.8%.

Turning to `N=C(N)Nc1ccc(CNc2c(-c3cccnc3)nc3ccccn23)cc1`, the IC50 in assay [1] worked out at 250 µM. The inhibition in [3] was found to be 0%; in assay [4] it was 6.6%; in assay [5], 9.4%; in assay [6], 24.6%; in assay [7], 0%; in assay [8] it was 0%. The inhibition in assay [10] was 3.3%.

As to `N=C(N)NC(=O)c1nc(Cl)c(N)nc1N` [AMILORIDE], in [2], the IC50 was found to be 31.8 µM. Also, the inhibition was determined as 7.4% in assay [3]; 5.2% in assay [4]; 1% in assay [5]; 3.5% in assay [6]; 0% in [7]; 0% in [8].

Turning to `CCCCNC(=O)c1ccc2nc(-c3cccnc3)c(NCc3ccc(NC(=N)N)cc3)n2c1`, in assay [1], the IC50 came to 60.8 µM.

On to `CCc1nc2ccccn2c1NCCc1ccc(NC(=N)N)cc1`, for which, in [1], the concentration for half-maximal inhibition (IC50) turned out to be 150 µM.

As to `CN1CCN(CCNC(=O)c2ccn3c(NCc4ccc(NC(=N)N)cc4)cnc3c2)CC1`, the IC50 in [1] was found to be 0.404 µM. Moreover, the inhibition in assay [3] stood at 2%; in assay [4], 6.6%; in assay [5], 2.8%; in [6], 12.2%; in [7], 0%; in [8], 0%. In [10], this compound displayed an inhibition of 32%. The inhibition entry in assay [11], in assay [12] and in [13] was “Active” throughout.

For `N=C(N)Nc1ccc(CNc2c(-c3cccnc3)nc3ccc(F)cn23)cc1`, the concentration for half-maximal inhibition (IC50) in assay [1] is 57.6 µM.

For `N=C(N)Nc1ccc(CNc2c(Cc3ccccc3)nc3ccccn23)cc1`, the IC50 in [1] was found to be 30.2 µM.

For `N=C(N)Nc1ccc(CNc2cnc3cc(C(=O)NC4CCCC4)ccn23)cc1`, in assay [1], the IC50 came to 0.174 µM. For the same compound, the inhibition in [3] amounted to 4%; in assay [4], 17.8%; in [5], 11.2%; in assay [6], 47.8%; in [7] it was 0%; in [8] it was 0%. In assay [10], this compound came in with an inhibition of 37.1%. In addition, the inhibition result in [11], in [12] and in assay [13] was “Active” throughout.

For the compound `NCCOc1c(Cl)cc(Nc2cnc3ccccn23)cc1Cl`, the IC50 in assay [1] turned out to be 500 µM.

Take `Cc1ccc2nc(-c3cccnc3)c(NCc3ccc(NC(=N)N)cc3)n2c1`: the IC50 in [1] stood at 23.9 µM.

For the compound `N=C(N)Nc1ccc(CNc2c(Cc3cccc(Cl)c3)nc3ccccn23)cc1`, the IC50 in [1] was 18 µM.

Regarding `N=C(N)Nc1ccc(CNc2c(-c3cccnc3)nc3ccc(C(F)(F)F)cn23)cc1`, the IC50 in [1] came out at 200 µM.

As to `N=C(N)Nc1ccc(CNc2c(-c3cc(Cl)cc(Cl)c3)nc3ccccn23)cc1`, the IC50 in [1] is 99.2 µM.

Regarding `N=C(N)Nc1ccc(CCNc2cnc3ccccn23)cc1`, in assay [1], the IC50 was found to be 19.4 µM.

As to `CCc1ccc(-c2nc3ccccn3c2NCc2ccc(NC(=N)N)cc2)cc1`, the 50% inhibitory concentration (IC50) in assay [1] stood at 63.9 µM.

`NC[C@H]1CC[C@H](Nc2cnc3ccccn23)CC1`: the IC50 in assay [1] turned out to be 500 µM.

For the compound `N=C(N)Nc1ccc(CNc2c(-c3ccc(F)cc3)nc3ccccn23)cc1`, the IC50 in [1] is 125 µM.

Take `COC(=O)c1ccn2c(NCc3ccc(NC(=N)N)cc3)c(-c3cccnc3)nc2c1`: in assay [1], the IC50 turned out to be 15 µM.

Consider `N=C(N)Nc1ccc(CNc2c(-c3ccccc3)nc3ccccn23)cc1`, for which, in assay [1], the half-inhibitory concentration (IC50) worked out at 30.1 µM.

As for `N=C(N)Nc1ccc(CNc2cnc3cc(C(=O)NC4CC4)ccn23)cc1`, the IC50 in assay [1] is 0.184 µM. The inhibition in [3] was determined as 2.6%; in assay [4], 8%; in assay [5], 0%; in assay [6], 45.4%; in assay [7] it was 3.3%; in [8], 0%. The compound further returned an inhibition in [10] of 46%. Moreover, the inhibition result in [11], in assay [12] and in [13] was “Active” throughout.

With `NCc1ccc(Nc2cnc3ccccn23)cc1`, the IC50 in assay [1] is more than 500 µM.

As to `N=C(N)Nc1ccc(CNc2c(C3CCNCC3)nc3ccccn23)cc1`, in assay [1], the IC50 stood at 250 µM.

As to `N=C(N)Nc1ccc(CNc2cnc3cc(C(=O)NCc4ccc(F)cc4)ccn23)cc1`, the 50% inhibitory concentration (IC50) in [1] came to 0.254 µM. In addition, the inhibition stood at 4.2% in assay [3]; 19.5% in assay [4]; 11.9% in assay [5]; 45.7% in [6]; 8.3% in [7]; 0% in assay [8]. The same compound yielded an inhibition in assay [10] of 43.2%. In addition, the inhibition entry in assay [11], in assay [12] and in assay [13] was “Active” each time.

As for `CCc1nc2ccccn2c1NCc1ccc(NC(=N)N)cc1`, the IC50 in assay [1] is 48.5 µM.

`Clc1ccc(OCCNc2cnc3ccccn23)c(Cl)c1`: the 50% inhibitory concentration (IC50) in [1] was found to be 250 µM.

Take `CCCCNC(=O)c1ccn2c(NCc3ccc(NC(=N)N)cc3)c(-c3cccnc3)nc2c1`: in assay [1], the IC50 is 6.89 µM.

`N=C(N)Nc1ccc(CNc2c(CN)nc3ccccn23)cc1`: the half-inhibitory concentration (IC50) in assay [1] is 9.3 µM.
